According to the array DNA melting data of Ke et al. (doi:10.1101/2024.01.08.574731):

Columns and labels:
[1] = melting temperature; fluorescence melt of hairpins on a sequencing array, two-state fit, raised by 9.35 °C to match UV melts; details: sodium 0.088 M
How it was run: (§1)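 Cy3 signals were normalised both to pre-quench Cy3 and to control constructs. They came from library hairpins carrying annealed Cy3 and quencher oligos on a sequenced MiSeq flow cell, imaged in 50 mM Na-HEPES pH 8.0, 25 mM NaCl, in 2.5 °C steps up to 60 °C. Bootstrapped two-state fits gave melting temperature and folding enthalpy, and four replicates were combined by inverse variance. Fitted temperatures were then raised by 9.35 °C to match UV melts.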

[2] = folding enthalpy; higher = less favourable; fluorescence melt of hairpins on a sequencing array, two-state fit; details: sodium 0.088 M
How it was run: as §1

Sequence | Tm [1] | folding enthalpy [2]
GATGGTGGAAACGTCATC ((((..(....)..)))) | 33.3 °C | -19.6 kcal/mol
GATGTCCGAAAGGAAATC (((.(((....))).))) | 43.6 °C | -24 kcal/mol
GATGTCGGAAACAACATC (((((.(....).))))) | 35.7 °C | -28.9 kcal/mol
GATGTCGGAAACGGTATC (((..((....))..))) | 31.6 °C | -21.2 kcal/mol
GATGTGACGAAAGTCATC (((..(((....)))))) | 34.2 °C | -12 kcal/mol
GATGTGCGAAAGCAATC (((.(((....)))))) | 38.2 °C | -11.3 kcal/mol
GATGTGGGAAACTACATC (((((.(....).))))) | 44.9 °C | -36.5 kcal/mol
GATGTTGGAAACAACATC (((((((....))))))) | 58.4 °C | -44.6 kcal/mol
GATGTTGGAAACAGTATC (((..((....))..))) | 27 °C | -10.2 kcal/mol
GATTAAGAAATTAATC ((((((....)))))) | 30.4 °C | -14.9 kcal/mol
GATTAAGCGAAAGCTATC (((..(((....)))))) | 29.5 °C | -9.58 kcal/mol
GATTAAGGAAACTTGATC (((.(((....))).))) | 30.3 °C | -26.6 kcal/mol
GATTACCGAAAGGTGATC (((.(((....))).))) | 51.8 °C | -37.5 kcal/mol
GATTACGAAAGTAATC ((((((....)))))) | 56.4 °C | -40 kcal/mol
GATTACGAAAGTATGATC ((((((....)))..))) | 14.5 °C | -6.67 kcal/mol
GATTACGGAAACGTAACC (.(((((....))))).) | 33.8 °C | -16.6 kcal/mol
GATTATGAAAATAATC ((((((....)))))) | 40.1 °C | -29.5 kcal/mol
GATTATGGAAACATAGTC ((.((((....)))).)) | 31.7 °C | -16.8 kcal/mol
GATTCAGGAAACCGAATC (((((.(....).))))) | 36 °C | -26.2 kcal/mol
GATTCAGGAAACTGAATC (((((((....))))))) | 55.7 °C | -36.9 kcal/mol
GATTCCCGAAAGGGTATC (((.(((....))).))) | 45.6 °C | -23.4 kcal/mol
GATTCCGAAAGGAATATC ((((((....)))..))) | 46.6 °C | -17.4 kcal/mol
GATTCCGGAAACAGAATC (((((.(....).))))) | 32.1 °C | -23.4 kcal/mol

Sequence | Tm [1] | folding enthalpy [2]
GATTCCGGAAACGGAATC (((((((....))))))) | 64.7 °C | -42.5 kcal/mol
GATTCCGGAAACGGAGTC ((.((((....)))).)) | 47.6 °C | -23.8 kcal/mol
GATTCGCGAAAGCGATC (((.(((....)))))) | 44.5 °C | -11.6 kcal/mol
GATTCGCGAAAGCGCATC (((.(((....))).))) | 42.7 °C | -21.5 kcal/mol
GATTCGGGAAACCAAATC ((((.((....)).)))) | 30.1 °C | -22.3 kcal/mol
GATTCGGGAAACCGAGTC ((.((((....)))).)) | 46.7 °C | -28 kcal/mol
GATTCGGGAAACTGGATC (((.(.(....).).))) | 30.8 °C | -24.2 kcal/mol
GATTCTGGAAACAGGATC (((.(((....))).))) | 42.7 °C | -37.1 kcal/mol
GATTCTGGAAACGGAATC (((((.(....).))))) | 44.4 °C | -37.2 kcal/mol
GATTGACCGAAAGGTATC (((..(((....)))))) | 28.5 °C | -11.6 kcal/mol
GATTGAGGAAACTCGATC (((.(((....))).))) | 43.2 °C | -33.1 kcal/mol
GATTGAGGAAACTTGATC (((..((....))..))) | 22.4 °C | -7.66 kcal/mol
GATTGCCCGAAAGGGATC (((..(((....)))))) | 25.8 °C | -7.39 kcal/mol
GATTGCGCGAAAGCGATC (((..(((....)))))) | 32 °C | -9.1 kcal/mol
GATTGCGGAAACGCGATC (((.(((....))).))) | 57.5 °C | -30.7 kcal/mol
GATTGCGGAAACGTAGTC ((.(.((....)).).)) | 29.8 °C | -11.4 kcal/mol
GATTGCGGAAACGTGATC (((..((....))..))) | 40.7 °C | -30.6 kcal/mol
GATTGGCGAAAGCCCATC (((.(((....))).))) | 38.4 °C | -17 kcal/mol
GATTGGGCGAAAGCCATC (((..(((....)))))) | 26.8 °C | -8.31 kcal/mol
GATTGTGGAAACGCAATC (((((.(....).))))) | 47.2 °C | -35.5 kcal/mol
GATTTACGAAAGTAGATC (((.(((....))).))) | 41.9 °C | -29.5 kcal/mol
GATTTCCCGAAAGGGATC (((..(((....)))))) | 26.2 °C | -10.4 kcal/mol
GATTTCCGAAAGGAGATC (((.(((....))).))) | 46.8 °C | -34.3 kcal/mol

Sequence | Tm [1] | folding enthalpy [2]
GATTTCGGAAACGAAGTC ((.((((....)))).)) | 39.3 °C | -23.8 kcal/mol
GATTTCGGAAACGAGATC (((.(((....))).))) | 41.6 °C | -30 kcal/mol
GATTTGGAAACAAATC ((((((....)))))) | 48.5 °C | -40.2 kcal/mol
GATTTGGGAAACCAGATC (((.(((....))).))) | 37.7 °C | -35.9 kcal/mol
GATTTGGGAAACTAAATC (((((.(....).))))) | 36.6 °C | -26.6 kcal/mol
GATTTTGGAAACAAAGTC ((.((((....)))).)) | 35.3 °C | -27.5 kcal/mol
GCAAACGAAAGTTAATGC ((((((....)))..))) | 30.6 °C | -14.7 kcal/mol
GCAAACGAAAGTTCTTGC ((((((....)))..))) | 31.7 °C | -10 kcal/mol
GCAAACGAAAGTTGTGC ((((((....))).))) | 43.4 °C | -22.6 kcal/mol
GCAAACGAAAGTTTTGC ((((((....))).))) | 49.4 °C | -28.5 kcal/mol
GCAAACGCGAAAGCGTGC (((..(((....)))))) | 55.7 °C | -13.7 kcal/mol
GCAAAGCGAAAGCAGTGC (((..((....))..))) | 44.7 °C | -14 kcal/mol
GCAAAGCGAAAGCGATGC (((..((....))..))) | 61.7 °C | -24.4 kcal/mol
GCAAAGGGAAACCCTTGC ((((.((....)).)))) | 46 °C | -29.5 kcal/mol
GCAAATGGAAACATTCGC ((.((((....)))).)) | 38.4 °C | -28.5 kcal/mol
GCAAATGGAAACGTTTGC (((((.(....).))))) | 49.6 °C | -38.1 kcal/mol
GCAACAACGAAAGTTTGC (((..(((....)))))) | 36.1 °C | -25 kcal/mol
GCAACAGGAAACCGTTGC (((((.(....).))))) | 50.4 °C | -43.8 kcal/mol
GCAACAGGAAACTGTTGC (((((((....))))))) | 68.5 °C | -40.3 kcal/mol
GCAACCACGAAAGTGTGC (((..(((....)))))) | 41.7 °C | -17.4 kcal/mol
GCAACCGAAAGGTATTGC ((((((....)))..))) | 39.9 °C | -18.3 kcal/mol
GCAACCGAAAGGTCGTGC ((((((....)))..))) | 38.1 °C | -17.6 kcal/mol
GCAACCGAAAGGTGGTGC ((((((....)))..))) | 48.6 °C | -20.8 kcal/mol

Sequence | Tm [1] | folding enthalpy [2]
GCAACCGAAAGGTTCTGC ((((((....)))..))) | 41.8 °C | -14.9 kcal/mol
GCAACCGGAAACGGTCAC (..((((....))))..) | 24.9 °C | -8.88 kcal/mol
GCAACGACGAAAGTCTGC (((..(((....)))))) | 40.5 °C | -16.6 kcal/mol
GCAACGCCGAAAGGCTGC (((..(((....)))))) | 47.8 °C | -15.4 kcal/mol
GCAACGCGAAAGCCATGC (((..((....))..))) | 29.1 °C | -7.42 kcal/mol
GCAACGCGAAAGCCTCGC ((.(.((....)).).)) | 30.9 °C | -7.26 kcal/mol
GCAACGCGAAAGCGCGGC ((..(((....)))..)) | 48.1 °C | -14.8 kcal/mol
GCAACGGGAAACCATCGC ((.(.((....)).).)) | 27 °C | -12.5 kcal/mol
GCAACGGGAAACCATTGC ((((.((....)).)))) | 41.5 °C | -26.8 kcal/mol
GCAACTCCGAAAGGATGC (((..(((....)))))) | 38.1 °C | -19.8 kcal/mol
GCAACTCGAAAGAGATGC (((.(((....))).))) | 53.8 °C | -40.1 kcal/mol
GCAACTGAAAAGTTGC ((((((....)))))) | 62.5 °C | -36.6 kcal/mol
GCAACTGGAAACAATTGC ((((.((....)).)))) | 34.5 °C | -32.8 kcal/mol
GCAAGAGCGAAAGCTTGC (((..(((....)))))) | 51.9 °C | -22.8 kcal/mol
GCAAGAGGAAACCCTTGC (((((.(....).))))) | 45.3 °C | -25.9 kcal/mol
GCAAGAGGAAACTCTTAC (.(((((....))))).) | 28 °C | -14.6 kcal/mol
GCAAGCCGAAAGGCCTGC (((.(((....))).))) | 54 °C | -23.3 kcal/mol
GCAAGCCGAAAGGCGTGC (((.(((....))).))) | 68.7 °C | -18.9 kcal/mol
GCAAGCCGAAAGGCTGC (((.(((....)))))) | 68.5 °C | -18.8 kcal/mol
GCAAGCGAAAGCTAATGC ((((((....)))..))) | 39.4 °C | -15.5 kcal/mol
GCAAGCGAAAGCTACTGC ((((((....)))..))) | 37.3 °C | -13.2 kcal/mol
GCAAGCGAAAGCTATGC ((((((....))).))) | 51.2 °C | -23 kcal/mol
